Series [1] deals with HCT-116. Put plainly: Cytotoxicity against FLT3-independent human HCT116 cells after 72 hrs by MTT assay. The note with it: HCT-116, 72 h. It counts as functional, cell-based. The method, boiled down: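 Adherent lines at 2−5 × 10³ cells/well were allowed to settle 24 h, then the medium was replaced with serial inhibitor dilutions for 72 h. MTT was added for 2−4 h, followed by dissolution in 100% DMSO. OD read at 570 nm. Viability relative to 0.1% DMSO controls; triplicate. Grown in RPMI 1640 or DMEM with 10% FBS, 5% CO₂, 37 °C.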
On the technique in general: Tetrazolium dyes change colour on reduction, which living cells bring about.

Series [2] relates to MV4-11. Put plainly: Cytotoxicity against FLT3-dependent human MV4-11 cells after 72 hrs by MTT assay. To be noted: MV4-11, 72 h. It counts as functional, cell-based. In outline:
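Leukemia cells at 1−4 × 10⁴ per well were exposed to increasing inhibitor concentrations for 72 h at 37 °C. MTT was then added for 2−4 h, and cells were lysed with 20% acidified SDS. OD read at 570 nm. Viability relative to 0.1% DMSO controls; triplicate. MV4-11 grown in IMDM, others in RPMI 1640 or DMEM with 10% FBS.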

Series [3] deals with T1, Receptor-type tyrosine-protein kinase FLT3 (Homo sapiens, UniProt P36888).
T1 sequence (P36888 whole entry): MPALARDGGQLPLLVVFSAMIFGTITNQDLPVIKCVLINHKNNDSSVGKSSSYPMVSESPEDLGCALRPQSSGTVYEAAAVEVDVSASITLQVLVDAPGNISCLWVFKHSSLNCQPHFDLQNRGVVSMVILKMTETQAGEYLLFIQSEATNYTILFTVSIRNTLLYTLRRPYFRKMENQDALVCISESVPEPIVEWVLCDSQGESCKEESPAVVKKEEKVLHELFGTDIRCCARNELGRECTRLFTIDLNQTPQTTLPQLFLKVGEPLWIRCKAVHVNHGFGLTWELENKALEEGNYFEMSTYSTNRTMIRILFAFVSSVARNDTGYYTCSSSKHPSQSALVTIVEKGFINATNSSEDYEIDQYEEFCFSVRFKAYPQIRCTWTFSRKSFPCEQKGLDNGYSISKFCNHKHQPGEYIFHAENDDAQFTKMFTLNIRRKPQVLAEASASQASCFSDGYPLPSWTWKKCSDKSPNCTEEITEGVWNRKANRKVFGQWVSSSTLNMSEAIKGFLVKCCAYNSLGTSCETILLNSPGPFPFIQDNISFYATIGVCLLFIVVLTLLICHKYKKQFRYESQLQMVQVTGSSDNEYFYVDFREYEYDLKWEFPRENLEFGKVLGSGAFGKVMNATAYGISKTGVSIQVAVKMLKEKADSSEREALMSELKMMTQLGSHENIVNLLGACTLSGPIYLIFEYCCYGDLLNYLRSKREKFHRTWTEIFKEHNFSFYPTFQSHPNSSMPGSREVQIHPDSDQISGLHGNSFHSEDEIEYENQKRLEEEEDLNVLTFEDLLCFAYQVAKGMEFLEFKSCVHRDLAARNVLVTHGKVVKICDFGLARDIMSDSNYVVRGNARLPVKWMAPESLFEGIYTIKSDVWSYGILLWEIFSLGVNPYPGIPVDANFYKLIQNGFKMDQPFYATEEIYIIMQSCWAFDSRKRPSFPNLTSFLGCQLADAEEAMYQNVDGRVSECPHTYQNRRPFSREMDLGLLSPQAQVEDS
Put plainly: Inhibition of human FLT3. In outline:
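Human FLT3 kinase assayed across a dose−response series at 200 μM ATP.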

Series [4] has as its system MV4-11. Put plainly: Antitumor activity against human MV4-11 cells xenografted in NOD-SCID mouse assessed as tumor growth inhibition at 50 mg/kg, ip once daily for 21 days measured every 3 days. It is filed as functional. The note with it: MV4-11, ip, route intraperitoneal, read-out: GI.
Series [5] can be described thus: Cmax in Sprague-Dawley rat at 40 mg/kg, ip. It is filed as ADME, organism-based. Set-up: dose 40 mg/kg, route intraperitoneal. The note with it: in vivo. The method, boiled down: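 Male Sprague−Dawley rats (200−250 g), n = 3, fasted overnight, with a femoral-vein catheter for blood sampling. Single 40 mg/kg ip dose; plasma drug levels measured by LC-MS/MS.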

As usually defined, the IC50 is the concentration that gives 50% inhibition. A low value points to higher potency. As usually defined, the Cmax is the highest concentration seen after dosing.

`COc1cc2ncnc(Sc3nc(C)c(CC(=O)Nc4ccc(NC(C)=O)cc4)s3)c2cc1OC`: the IC50 in series [1] is more than 10000 nM; in series [2], more than 5000 nM.

As to `O=C(Nc1cccc(Cl)c1)Nc1nnc(Sc2ncnc3cc(OCCCN4CCOCC4)ccc23)s1`, the IC50 was more than 10000 nM in series [1] and 12 nM in series [2].

On to `COc1cc2ncnc(Sc3nccs3)c2cc1OCCN1CCOCC1`, for which the IC50 in series [1] is more than 10000 nM; in series [2], 2950 nM.

`COCCOc1cc2ncnc(Sc3nnc(NC(=O)Nc4cccc(Cl)c4)s3)c2cc1OCCOC`: the IC50 in series [1] is more than 10000 nM; in series [2] it was 20 nM.

`COCCOc1cc2ncnc(Sc3nc(CC(=O)Nc4cccc(Cl)c4)cs3)c2cc1OCCOC`: the values for the 50% inhibitory concentration (IC50) in series [1] and in series [2] were more than 10000 nM and 3200 nM, respectively.

On to `COCCOc1cc2ncnc(Sc3nnc(NC(C)=O)s3)c2cc1OCCOC`, for which the IC50 in series [1] was more than 10000 nM; in series [2] it was more than 11000 nM.

Consider `COCCOc1cc2ncnc(Sc3nc(C)c(CC(=O)NC4CC4)s3)c2cc1OCCOC`, for which the figures for the IC50 in series [1] and in series [2] were more than 10000 nM and 2420 nM, respectively.

As for `COCCOc1cc2ncnc(Sc3nc(CC(=O)Nc4ccc(C(F)(F)F)cc4)cs3)c2cc1OCCOC`, the IC50 was more than 10000 nM in series [1] and 2880 nM in series [2].

`CCN(CC)CCNC(=O)c1c(C)[nH]c(/C=C2\C(=O)Nc3ccc(F)cc32)c1C` [SUNITINIB] returned an IC50 in series [2] of 3 nM.

In the case of `COCCOc1cc2ncnc(Sc3nnc(NC(=O)Nc4ccc(C)cc4)s3)c2cc1OCCOC`, the concentration for half-maximal inhibition (IC50) in series [1] is more than 10000 nM; in series [2], 22 nM.

Consider `COCCOc1cc2ncnc(Sc3nc(CC(=O)Nc4cc(C)cc(C)c4)cs3)c2cc1OCCOC`, for which the half-maximal inhibitory concentration (IC50) in series [1] is more than 10000 nM; in series [2], 9040 nM.

For the compound `C=CC(=O)Nc1nnc(Sc2ncnc3cc(OCCCN4CCOCC4)ccc23)s1`, the figures for the IC50 in series [1] and in series [2] were more than 10000 nM and 6000 nM, respectively.

For `COc1cc2ncnc(Sc3nncs3)c2cc1OC`, the values for the IC50 in series [1], in series [2] and in series [3] were more than 10000 nM, 1200 nM and 9 nM, respectively.

Regarding `COc1cc2ncnc(Sc3nc(C)c(CC(=O)Nc4cc(Cl)cc(Cl)c4)s3)c2cc1OC`, the IC50 is more than 10000 nM in series [1] and 1400 nM in series [2].

As for `COc1cc2ncnc(Sc3nccs3)c2cc1OCCN1CCCCC1`, the figures for the IC50 in series [1] and in series [2] were more than 10000 nM and 1610 nM, respectively.

For the compound `C#Cc1cccc(NC(=O)Nc2nnc(Sc3ncnc4cc(OCCOC)c(OCCOC)cc34)s2)c1`, the inhibition in vivo at 50 mg/kg in series [4] was less than 50%. Also, the IC50 in series [1] is more than 10000 nM; in series [2] it was 5 nM.

Consider `COc1cc2ncnc(Sc3nc(C)cs3)c2cc1OC`, for which the figures for the IC50 in series [1] and in series [2] were more than 10000 nM and 3680 nM, respectively.

`C=CC(=O)Nc1nnc(Sc2ncnc3cc(OCCOC)c(OCCOC)cc23)s1`: the IC50 in series [1] and in series [2] was more than 10000 nM in each case.

For the compound `COCCOc1cc2ncnc(Sc3nc(CC(=O)Nc4cccc(C(F)(F)F)c4)cs3)c2cc1OCCOC`, the half-maximal inhibitory concentration (IC50) in series [1] was more than 10000 nM; in series [2] it was 830 nM.

With `COCCOc1cc2ncnc(Sc3nc(C)c(CC(=O)Nc4nc5ccc(OC)cc5s4)s3)c2cc1OCCOC`, the IC50 in series [1] is more than 10000 nM; in series [2], 1900 nM.

As to `COCCOc1cc2ncnc(Sc3nnc(NC(=O)Nc4ccc(C(F)(F)F)cc4)s3)c2cc1OCCOC`, the values for the IC50 in series [1] and in series [2] were more than 10000 nM and 300 nM, respectively.

Regarding `COc1cc2ncnc(Sc3nc(C)c(CC(=O)NCc4ccc(Cl)cc4)s3)c2cc1OC`, the half-inhibitory concentration (IC50) in series [1] and in series [2] was more than 10000 nM each time.

Turning to `COCCOc1cc2ncnc(Sc3nnc(NC(=O)Nc4cccc(F)c4)s3)c2cc1OCCOC`, the figures for the IC50 in series [1] and in series [2] were more than 10000 nM and 400 nM, respectively.

For the compound `COCCOc1cc2ncnc(Sc3nc(C)c(CC(=O)Nc4cc(C)cc(C)c4)s3)c2cc1OCCOC`, the IC50 in series [1] is more than 10000 nM; in series [2], 625 nM.

In the case of `COCCOc1cc2ncnc(Sc3nc(C)c(CC(=O)Nc4ccc(C(F)(F)F)cc4)s3)c2cc1OCCOC`, the IC50 in series [1] is more than 10000 nM; in series [2] it was 27 nM.

Take `COc1cc2ncnc(Sc3nc(C)c(CC(=O)Nc4cccc(C(F)(F)F)c4)s3)c2cc1OC`: the IC50 in series [1] was more than 10000 nM; in series [2], 20 nM.

On to `COc1cc2ncnc(Sc3nccs3)c2cc1OC`, for which the results for the IC50 in series [1], in series [2] and in series [3] were more than 10000 nM, 1140 nM and 7 nM, respectively.

Regarding `C#Cc1cccc(NC(=O)Nc2nnc(Sc3ncnc4cc(OCCCN5CCOCC5)ccc34)s2)c1`, the inhibition in vivo at 50 mg/kg in series [4] is less than 50%. For the same compound, the IC50 in series [1] is more than 10000 nM; in series [2], 0.3 nM; in series [3], 6 nM. This compound also gave a Cmax in series [5] of 2740 ng/mL.

For `COCCOc1cc2ncnc(Sc3nnc(NC(=O)Nc4cccc(Br)c4)s3)c2cc1OCCOC`, the concentration for half-maximal inhibition (IC50) in series [1] was more than 10000 nM; in series [2], 22 nM.

As to `COc1cc2c(Sc3nccs3)ncnc2cc1OCCN1CCCC1`, the IC50 is more than 10000 nM in series [1] and 1600 nM in series [2].

Turning to `COc1cc2c(Sc3nccs3)ncnc2cc1OCCN1CCCCC1`, the results for the IC50 in series [1] and in series [2] were more than 10000 nM and 1500 nM, respectively.

As to `COCCOc1cc2ncnc(Sc3nccs3)c2cc1OCCOC`, the values for the IC50 in series [1] and in series [2] were more than 10000 nM and 1400 nM, respectively.

Consider `COc1cc2ncnc(Sc3nccs3)c2cc1OCCCN(C)C`, for which the IC50 in series [1] was more than 10000 nM; in series [2], 1130 nM.

As for `O=C(Nc1ccccc1)Nc1nnc(Sc2ncnc3cc(OCCCN4CCOCC4)ccc23)s1`, the values for the IC50 in series [1] and in series [2] were more than 10000 nM and 10 nM, respectively.

Take `COc1cc2c(Sc3nccs3)ncnc2cc1OCCCN1CCOCC1`: the results for the 50% inhibitory concentration (IC50) in series [1] and in series [2] were more than 10000 nM and 1150 nM, respectively.

For `COCCOc1cc2ncnc(Sc3nc(C)c(CC(=O)Nc4cccc(C(F)(F)F)c4)s3)c2cc1OCCOC`, the results for the IC50 in series [1] and in series [2] were more than 10000 nM and 25 nM, respectively.

For `COc1cc2c(Sc3nccs3)ncnc2cc1OCCN1CCOCC1`, the values for the IC50 in series [1] and in series [2] were more than 10000 nM and 3000 nM, respectively.

For the compound `COc1cc2ncnc(Sc3nc(C)c(CC(=O)Nc4cccc(Cl)c4)s3)c2cc1OC`, the IC50 in series [1] is more than 10000 nM; in series [2], 450 nM.

For the compound `COc1cc2ncnc(Sc3nccs3)c2cc1OCCCN1CCOCC1`, the results for the IC50 in series [1] and in series [2] were more than 10000 nM and 1020 nM, respectively.

Take `COCCOc1cc2ncnc(Sc3nc(C)c(CC(=O)Nc4cccc(Cl)c4)s3)c2cc1OCCOC`: the IC50 is more than 10000 nM in series [1] and 210 nM in series [2].

Take `COCCOc1cc2ncnc(Sc3nncs3)c2cc1OCCOC`: the IC50 in series [1] is more than 10000 nM; in series [2] it was 1350 nM.

In series [2], `COc1cc2c(N3CCN(C(=O)Nc4ccc(OC(C)C)cc4)CC3)ncnc2cc1OCCCN1CCCCC1` [TANDUTINIB] yielded an IC50 of 55 nM.

For the compound `COc1cc2ncnc(Sc3nccs3)c2cc1OCCN1CCCC1`, the IC50 was more than 10000 nM in series [1] and 1240 nM in series [2].

Values taken from ChEMBL document CHEMBL2046280, “Discovery of the novel potent and selective FLT3 inhibitor 1-{5-[7-(3- morpholinopropoxy)quinazolin-4-ylthio]-[1,3,4]thiadiazol-2-yl}-3-p-tolylurea and its anti-acute myeloid leukemia (AML) activities in vitro and in vivo” (J Med Chem, 2012).
